For one compound, Activity and IC50 results are on record in ChEMBL document CHEMBL4043093, “2-Oxo-3, 4-dihydropyrimido[4, 5-d]pyrimidinyl derivatives as new irreversible pan fibroblast growth factor receptor (FGFR) inhibitors” (Eur J Med Chem, 2017).

In general, IC50 refers to the concentration at which inhibition is half-maximal.

Molecules are shown by their SMILES.

Assay [1] has as its target Aurora kinase B (Homo sapiens) (UniProt Q96GD4). The experiment in a line: Inhibition of wild-type human partial length AURKB (D25 to A303 residues) expressed in HEK293 cells assessed as residual activity at 1000 nM after 30 mins by Kinomescan method relative to control. The format is cell-based.
For assay [2], the target named is Fibroblast growth factor receptor 3 (Homo sapiens, UniProt P22607). Put plainly: Inhibition of human recombinant His-tagged FGFR3 cytoplasmic domain (399 to 806 residues) expressed in baculovirus using Tyr-4 peptide after 1 hr by FRET-based Z'-Lyte assay.
In assay [3] the target is Mitogen-activated protein kinase 1 (Homo sapiens) (UniProt P28482). Put plainly: Inhibition of wild-type human full length ERK2 (M1 to S360 residues) expressed in Escherichia coli BL21 assessed as residual activity at 1000 nM after 30 mins by Kinomescan method relative to control. Summed up: (§1)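 Single-concentration screen at 1 µM across a 456-kinase KINOMEscan panel. The read-out is Percent Control for each kinase.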

The target of assay [4] is Serine/threonine-protein kinase PLK4 (Homo sapiens) (UniProt O00444). The experiment in a line: Inhibition of wild-type human partial length PLK4 (M1 to S273 residues) expressed in HEK293 cells assessed as residual activity at 1000 nM after 30 mins by Kinomescan method relative to control. Type of assay: cell-based.
Assay [5] concerns the target Serine/threonine-protein kinase ULK3 (Homo sapiens) (UniProt Q6PHR2). The experiment in a line: Inhibition of wild-type human partial length ULK3 (M1 to Q290 residues) expressed in HEK293 cells assessed as residual activity at 1000 nM after 30 mins by Kinomescan method relative to control. The format is cell-based.
Assay [6] concerns the target Tyrosine-protein kinase receptor TYRO3 (Homo sapiens) (UniProt Q06418). The experiment in a line: Inhibition of wild-type human partial length TYRO3 (S497 to T814 residues) expressed in Escherichia coli BL21 assessed as residual activity at 1000 nM after 30 mins by Kinomescan method relative to control.
In assay [7] the target is Activin receptor type-1 (Homo sapiens) (UniProt Q04771). Put plainly: Inhibition of wild-type human ACVR1 (C188 to C509 residues) expressed in Escherichia coli BL21 assessed as residual activity at 1000 nM after 30 mins by Kinomescan method relative to control. An outline of the steps:
(§2)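 Single-point screen at a fixed 1 µM, run within a 456-kinase DiscoveRx KINOMEscan panel. Each kinase's read-out is Percent Control, i.e. signal relative to a control without compound. Hits were scored by a Percent Control < 35 cut-off, and an S(35) selectivity score was calculated across the non-mutant kinases.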

For assay [8], the target named is NUAK family SNF1-like kinase 1 (Homo sapiens) (UniProt O60285). Put plainly: Inhibition of wild-type human partial length ARK5 (E25 to I332 residues) expressed in Escherichia coli BL21 assessed as residual activity at 1000 nM after 30 mins by Kinomescan method relative to control.
Assay [9] concerns the target Serine/threonine-protein kinase MAK (Homo sapiens) (UniProt P20794). The experiment in a line: Inhibition of wild-type human partial length MAK (M1 to P314 residues) expressed in Escherichia coli BL21 assessed as residual activity at 1000 nM after 30 mins by Kinomescan method relative to control.
Assay [10] has as its target Serine/threonine-protein kinase NIM1 (Homo sapiens) (UniProt Q8IY84). The experiment in a line: Inhibition of wild-type human partial length NIM1 (Q44 to N355 residues) expressed in HEK293 cells assessed as residual activity at 1000 nM after 30 mins by Kinomescan method relative to control. The format is cell-based.
In assay [11] the target is Tyrosine-protein kinase Fyn (Homo sapiens) (UniProt P06241). The experiment in a line: Inhibition of wild-type human partial length FYN (T243 to L534 residues) expressed in Escherichia coli BL21 assessed as residual activity at 1000 nM after 30 mins by Kinomescan method relative to control.
The subject of assay [12] is Phosphatidylinositol 4,5-bisphosphate 3-kinase catalytic subunit alpha isoform (Homo sapiens), P42336 [E542K]. The experiment in a line: Inhibition of human partial length PIK3CA E542K mutant (R108 to N1068 residues) expressed in HEK293 cells assessed as residual activity at 1000 nM after 30 mins by Kinomescan method relative to control. Type of assay: cell-based. Summed up:
(§3)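 KINOMEscan binding panel of 456 kinases, with the test compound at a single concentration of 1 µM. Read-out is Percent Control.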

Assay [13] deals with Phosphatidylinositol 4-phosphate 5-kinase type-1 gamma (Homo sapiens) (UniProt O60331). The experiment in a line: Inhibition of wild-type human partial length PIP5K1C (M1 to T668 residues) expressed in HEK293 cells assessed as residual activity at 1000 nM after 30 mins by Kinomescan method relative to control. The format is cell-based.
The test system of assay [14] is Receptor-type tyrosine-protein kinase FLT3 (Homo sapiens), P36888 [N841I]. The experiment in a line: Inhibition of human partial length FLT3 N841I mutant (V592 to Y969 residues) expressed in Escherichia coli BL21 assessed as residual activity at 1000 nM after 30 mins by Kinomescan method relative to control. Summed up: as §3
The target in assay [15] is Inhibitor of nuclear factor kappa-B kinase subunit epsilon (Homo sapiens) (UniProt Q14164). Put plainly: Inhibition of wild-type human full length IKK-epsilon (M1 to V716 residues) expressed in HEK293 cells assessed as residual activity at 1000 nM after 30 mins by Kinomescan method relative to control. The format is cell-based. An outline of the steps: as §1
The test system of assay [16] is Tyrosine-protein kinase ABL1 (Homo sapiens), P00519 [F317I]. The experiment in a line: Inhibition of human phosphorylated ABL1 F317I mutant (S229 to K512 residues) expressed in HEK293 cells assessed as residual activity at 1000 nM after 30 mins by Kinomescan method relative to control. Type of assay: cell-based. Summed up:
as §2

For assay [17], the target named is RAC-gamma serine/threonine-protein kinase (Homo sapiens) (UniProt Q9Y243). Put plainly: Inhibition of wild-type human partial length AKT3 expressed in Escherichia coli BL21 assessed as residual activity at 1000 nM after 30 mins by Kinomescan method relative to control.
For assay [18], the target named is Protein kinase C eta type (Homo sapiens) (UniProt P24723). Put plainly: Inhibition of wild-type human partial length PRKCH (S324 to P683 residues) expressed in Escherichia coli BL21 assessed as residual activity at 1000 nM after 30 mins by Kinomescan method relative to control.
In assay [19] the target is Fibroblast growth factor receptor 4 (Homo sapiens, UniProt P22455). Put plainly: Inhibition of human recombinant His-tagged FGFR4 cytoplasmic domain ([…] residues) expressed in baculovirus using Tyr-4 peptide after 1 hr by FRET-based Z'-Lyte assay.
The target in assay [20] is MAP/microtubule affinity-regulating kinase 4 (Homo sapiens) (UniProt Q96L34). The experiment in a line: Inhibition of wild-type human partial length MARK4 (K29 to G340 residues) expressed in Escherichia coli BL21 assessed as residual activity at 1000 nM after 30 mins by Kinomescan method relative to control.
In assay [21] the target is Ephrin type-A receptor 3 (Homo sapiens) (UniProt P29320). The experiment in a line: Inhibition of wild-type human partial length EPHA3 (D604 to K889 residues) expressed in Escherichia coli BL21 assessed as residual activity at 1000 nM after 30 mins by Kinomescan method relative to control.

Tyrosine-protein kinase ABL1 (Homo sapiens), P00519 [F317I], sequence (P00519 whole entry F317I, the tested form may be a part): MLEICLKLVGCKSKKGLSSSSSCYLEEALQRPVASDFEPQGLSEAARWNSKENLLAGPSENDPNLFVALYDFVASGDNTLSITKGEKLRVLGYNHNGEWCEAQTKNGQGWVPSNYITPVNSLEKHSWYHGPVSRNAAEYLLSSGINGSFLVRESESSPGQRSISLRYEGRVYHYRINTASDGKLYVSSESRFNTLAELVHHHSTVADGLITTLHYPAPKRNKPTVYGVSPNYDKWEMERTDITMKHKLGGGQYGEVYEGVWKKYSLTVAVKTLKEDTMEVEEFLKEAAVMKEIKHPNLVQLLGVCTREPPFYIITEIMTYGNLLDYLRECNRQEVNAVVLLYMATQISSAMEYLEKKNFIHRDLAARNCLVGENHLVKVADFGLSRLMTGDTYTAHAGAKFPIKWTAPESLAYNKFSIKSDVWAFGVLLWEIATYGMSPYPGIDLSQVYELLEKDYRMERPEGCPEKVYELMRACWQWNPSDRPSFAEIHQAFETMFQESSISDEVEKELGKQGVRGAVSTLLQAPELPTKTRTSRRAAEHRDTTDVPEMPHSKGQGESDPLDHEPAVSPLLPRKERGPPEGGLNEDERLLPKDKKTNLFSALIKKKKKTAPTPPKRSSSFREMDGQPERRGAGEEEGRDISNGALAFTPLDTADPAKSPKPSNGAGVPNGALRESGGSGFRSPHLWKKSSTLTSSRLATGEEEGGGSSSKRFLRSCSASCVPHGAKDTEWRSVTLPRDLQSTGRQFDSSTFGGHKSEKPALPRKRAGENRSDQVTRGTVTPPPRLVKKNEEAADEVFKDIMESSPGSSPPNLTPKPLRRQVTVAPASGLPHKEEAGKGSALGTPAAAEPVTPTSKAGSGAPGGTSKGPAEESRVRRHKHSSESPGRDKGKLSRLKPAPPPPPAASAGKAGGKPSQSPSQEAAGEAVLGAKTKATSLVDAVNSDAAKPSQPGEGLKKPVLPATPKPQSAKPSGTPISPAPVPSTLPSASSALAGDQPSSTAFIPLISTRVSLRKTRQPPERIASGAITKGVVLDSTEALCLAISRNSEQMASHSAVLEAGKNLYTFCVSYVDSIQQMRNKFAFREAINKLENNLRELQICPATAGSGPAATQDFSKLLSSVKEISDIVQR
Phosphatidylinositol 4,5-bisphosphate 3-kinase catalytic subunit alpha isoform (Homo sapiens), P42336 [E542K], sequence (P42336 whole entry E542K, the tested form may be a part, canonical isoform): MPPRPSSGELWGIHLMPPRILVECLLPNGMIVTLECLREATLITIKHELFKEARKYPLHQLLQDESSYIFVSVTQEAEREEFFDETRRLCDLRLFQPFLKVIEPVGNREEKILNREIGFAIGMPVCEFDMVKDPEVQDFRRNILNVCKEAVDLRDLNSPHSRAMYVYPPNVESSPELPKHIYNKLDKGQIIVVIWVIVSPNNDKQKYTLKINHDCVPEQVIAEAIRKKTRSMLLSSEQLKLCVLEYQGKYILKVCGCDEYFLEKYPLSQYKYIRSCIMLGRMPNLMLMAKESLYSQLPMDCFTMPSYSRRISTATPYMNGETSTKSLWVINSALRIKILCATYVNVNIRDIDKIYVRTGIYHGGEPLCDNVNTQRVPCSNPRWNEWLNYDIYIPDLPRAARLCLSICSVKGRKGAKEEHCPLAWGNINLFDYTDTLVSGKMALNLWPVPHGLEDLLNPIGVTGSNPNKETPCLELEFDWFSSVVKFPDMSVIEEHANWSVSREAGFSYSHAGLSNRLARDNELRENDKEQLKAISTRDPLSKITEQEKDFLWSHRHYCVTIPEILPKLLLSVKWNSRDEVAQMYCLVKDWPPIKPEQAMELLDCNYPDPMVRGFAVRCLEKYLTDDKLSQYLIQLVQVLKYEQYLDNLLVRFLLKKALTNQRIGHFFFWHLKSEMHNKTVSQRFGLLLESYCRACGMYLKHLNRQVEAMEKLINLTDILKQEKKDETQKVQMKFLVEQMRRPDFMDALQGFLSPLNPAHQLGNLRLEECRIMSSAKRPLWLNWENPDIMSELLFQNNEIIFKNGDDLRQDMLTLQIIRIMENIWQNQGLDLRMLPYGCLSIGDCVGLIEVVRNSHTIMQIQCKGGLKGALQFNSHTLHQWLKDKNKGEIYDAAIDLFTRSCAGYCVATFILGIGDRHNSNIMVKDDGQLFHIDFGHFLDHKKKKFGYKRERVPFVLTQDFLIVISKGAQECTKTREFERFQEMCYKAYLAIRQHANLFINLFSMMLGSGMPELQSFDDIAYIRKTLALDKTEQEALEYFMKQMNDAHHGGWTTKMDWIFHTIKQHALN
Mitogen-activated protein kinase 1 (Homo sapiens), sequence (P28482 whole entry, the tested form may be a part): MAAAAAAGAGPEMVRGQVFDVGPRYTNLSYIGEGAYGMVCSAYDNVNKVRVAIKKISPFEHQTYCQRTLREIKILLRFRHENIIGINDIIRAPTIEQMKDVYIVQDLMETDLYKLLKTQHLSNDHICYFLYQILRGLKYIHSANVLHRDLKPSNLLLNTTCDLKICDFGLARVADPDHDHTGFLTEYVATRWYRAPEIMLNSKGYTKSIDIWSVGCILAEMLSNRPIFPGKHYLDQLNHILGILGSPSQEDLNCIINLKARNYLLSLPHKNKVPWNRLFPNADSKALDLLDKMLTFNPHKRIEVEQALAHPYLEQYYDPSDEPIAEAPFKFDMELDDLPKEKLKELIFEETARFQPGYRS
Inhibitor of nuclear factor kappa-B kinase subunit epsilon (Homo sapiens), sequence (Q14164 whole entry, the tested form may be a part): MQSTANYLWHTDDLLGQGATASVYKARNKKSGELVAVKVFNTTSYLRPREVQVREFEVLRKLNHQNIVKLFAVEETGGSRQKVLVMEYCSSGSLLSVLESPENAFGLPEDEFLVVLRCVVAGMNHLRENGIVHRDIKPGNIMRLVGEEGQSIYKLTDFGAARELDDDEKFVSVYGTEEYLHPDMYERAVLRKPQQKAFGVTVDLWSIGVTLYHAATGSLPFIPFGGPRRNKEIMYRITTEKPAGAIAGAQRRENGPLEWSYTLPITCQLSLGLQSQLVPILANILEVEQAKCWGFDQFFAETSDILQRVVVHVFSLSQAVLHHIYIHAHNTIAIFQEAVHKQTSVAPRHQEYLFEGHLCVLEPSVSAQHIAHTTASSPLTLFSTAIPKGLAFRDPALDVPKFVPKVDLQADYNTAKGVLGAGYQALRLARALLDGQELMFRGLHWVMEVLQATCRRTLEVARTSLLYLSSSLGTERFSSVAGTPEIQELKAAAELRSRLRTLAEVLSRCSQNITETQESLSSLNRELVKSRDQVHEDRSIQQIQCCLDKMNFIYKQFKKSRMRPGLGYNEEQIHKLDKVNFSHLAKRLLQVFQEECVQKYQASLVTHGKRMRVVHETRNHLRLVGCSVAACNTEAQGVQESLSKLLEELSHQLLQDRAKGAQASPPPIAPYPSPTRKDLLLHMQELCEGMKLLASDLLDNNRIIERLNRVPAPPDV
NUAK family SNF1-like kinase 1 (Homo sapiens), sequence (O60285 whole entry, the tested form may be a part): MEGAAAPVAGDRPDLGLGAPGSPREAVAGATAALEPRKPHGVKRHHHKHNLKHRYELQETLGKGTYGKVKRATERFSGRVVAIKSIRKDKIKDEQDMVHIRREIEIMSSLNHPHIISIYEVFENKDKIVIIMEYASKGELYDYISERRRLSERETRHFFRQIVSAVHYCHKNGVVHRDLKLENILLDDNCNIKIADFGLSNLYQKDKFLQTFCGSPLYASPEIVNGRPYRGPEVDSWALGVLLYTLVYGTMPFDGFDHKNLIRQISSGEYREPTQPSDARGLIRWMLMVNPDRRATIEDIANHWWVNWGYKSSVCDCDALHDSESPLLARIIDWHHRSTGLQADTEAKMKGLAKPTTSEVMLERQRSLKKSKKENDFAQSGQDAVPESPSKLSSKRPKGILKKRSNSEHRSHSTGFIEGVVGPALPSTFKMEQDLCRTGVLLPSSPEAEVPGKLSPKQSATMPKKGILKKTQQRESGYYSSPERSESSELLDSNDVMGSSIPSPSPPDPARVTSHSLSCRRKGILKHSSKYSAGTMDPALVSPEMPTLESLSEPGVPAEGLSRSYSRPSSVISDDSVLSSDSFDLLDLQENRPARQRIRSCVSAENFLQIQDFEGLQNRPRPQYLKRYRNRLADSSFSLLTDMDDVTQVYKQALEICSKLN
MAP/microtubule affinity-regulating kinase 4 (Homo sapiens), sequence (Q96L34 whole entry, the tested form may be a part): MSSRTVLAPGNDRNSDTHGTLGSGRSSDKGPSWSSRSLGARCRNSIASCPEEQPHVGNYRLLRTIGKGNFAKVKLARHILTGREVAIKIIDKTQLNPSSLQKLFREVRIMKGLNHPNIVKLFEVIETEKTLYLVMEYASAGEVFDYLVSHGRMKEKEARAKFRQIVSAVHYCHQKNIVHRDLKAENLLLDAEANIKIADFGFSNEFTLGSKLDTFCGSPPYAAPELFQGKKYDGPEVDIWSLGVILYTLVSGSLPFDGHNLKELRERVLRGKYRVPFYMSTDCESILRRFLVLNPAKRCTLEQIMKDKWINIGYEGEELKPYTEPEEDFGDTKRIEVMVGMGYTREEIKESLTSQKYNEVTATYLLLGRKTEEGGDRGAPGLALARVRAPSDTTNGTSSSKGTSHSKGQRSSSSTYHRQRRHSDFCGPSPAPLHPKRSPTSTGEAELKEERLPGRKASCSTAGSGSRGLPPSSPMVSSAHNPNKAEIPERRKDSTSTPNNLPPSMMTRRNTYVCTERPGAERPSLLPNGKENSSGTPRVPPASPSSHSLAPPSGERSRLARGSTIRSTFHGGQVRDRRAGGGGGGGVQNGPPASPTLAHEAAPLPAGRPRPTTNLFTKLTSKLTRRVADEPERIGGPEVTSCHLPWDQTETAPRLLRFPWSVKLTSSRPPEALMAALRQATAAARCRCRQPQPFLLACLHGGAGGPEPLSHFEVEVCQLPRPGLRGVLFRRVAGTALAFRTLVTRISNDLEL
Aurora kinase B (Homo sapiens), sequence (Q96GD4 whole entry, the tested form may be a part): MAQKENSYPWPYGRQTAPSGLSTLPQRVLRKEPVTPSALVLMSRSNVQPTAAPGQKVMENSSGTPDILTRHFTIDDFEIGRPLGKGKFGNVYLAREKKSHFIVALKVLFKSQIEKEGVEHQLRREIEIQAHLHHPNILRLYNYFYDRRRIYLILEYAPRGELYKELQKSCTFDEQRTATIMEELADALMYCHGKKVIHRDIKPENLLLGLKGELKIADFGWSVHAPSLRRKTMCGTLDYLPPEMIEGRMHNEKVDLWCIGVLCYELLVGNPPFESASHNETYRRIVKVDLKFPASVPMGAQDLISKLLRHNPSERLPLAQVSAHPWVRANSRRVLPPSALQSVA

As to `COc1cc(OC)c(Cl)c(N2Cc3cnc(Nc4ccc(F)cc4)nc3N(C3CCN(C(=O)/C=C/CN(C)C)CC3)C2=O)c1Cl`, the Activity came to 95% in [1]; 100% in assay [3]; 100% in assay [4]; 99% in assay [5]; 57% in assay [6]; 100% in assay [7]. Moreover, the Activity in assay [8] stood at 100%; in assay [9], 100%; in assay [10], 100%; in [11], 19%; in assay [12] it was 86%; in [13], 92%. Also, the Activity in assay [14] came out at 88%; in [15] it was 100%; in assay [16] it was 99%; in assay [17], 96%; in assay [18] it was 91%; in assay [20], 87%. Moreover, the Activity in assay [21] was determined as 100%. Moreover, the IC50 in assay [2] was 0.00507 µM; in assay [19] it was 0.0781 µM.
